This passage reports IC50, inhibition and viability results from ChEMBL document CHEMBL2176929, “Hepatoprotective iridoid glycosides from the roots of Rehmannia glutinosa” (J Nat Prod, 2012).

Where only a bound is given, the exact number is not on record here.

One experiment relates to A2780. Nature of the experiment: Cytotoxicity against human A2780 cells after 4 days by MTT assay. It is filed as functional, cell-based. Particulars: A2780, 96 h.
The test system of another experiment is A549. Nature of the experiment: Cytotoxicity against human A549 cells after 4 days by MTT assay. It is filed as functional, cell-based. Particulars: A549, 96 h. Background: Tetrazolium dyes change colour on reduction, which living cells bring about.
Experiment [1] in a line: Hepatoprotective activity in human HL7702 cells assessed as inhibition of D-galactosamine-induced cell damage at 10 uM preincubated for 1 hr prior to D-galactosamine challenge measured after 24 hrs by MTT assay relative to untreated control. It is filed as functional. Conditions: L02. Put shortly:
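HL-7702 cells, 2 × 10^4 per well in RPMI 1640 with 10% FCS and penicillin/streptomycin, precultured 24 h at 37 °C in 5% CO2. Pretreated 1 h with samples (10 μM) or bicyclol (10 μM, positive control) in fresh medium, then given 25 mM D-galactosamine for 24 h. Medium removed, 0.5 mg/mL MTT for 4 h, formazan dissolved in DMSO, OD read at 492 nm. Inhibition (%) calculated by formula. Mean ± SD, n = 3 (normal/control n = 6).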

Another experiment relates to L02. Nature of the experiment: Hepatoprotective activity in D-galactosamine-treated human HL7702 cells assessed as survival rate at 10 uM preincubated for 1 hr prior to D-galactosamine challenge measured after 24 hrs by MTT assay relative to normal cell. It is filed as functional. Conditions: read-out: Survival. The procedure, abridged:
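HL-7702 cells, 2 × 10^4 per well in RPMI 1640 with 10% fetal calf serum, penicillin and streptomycin, precultured 24 h at 37 °C, 5% CO2. Test samples added in fresh medium for 1 h, then 25 mM D-galactosamine for 24 h. MTT 0.5 mg/mL, 4 h; formazan dissolved in DMSO, OD at 492 nm. Bicyclol 10 μM positive control; means ± SD, n = 3.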

Another experiment has as its system BGC-823. Description: Cytotoxicity against human BGC823 cells after 4 days by MTT assay. The class given is functional, cell-based. Particulars: BGC-823, 96 h.
Another experiment concerns Bel-7402. Nature of the experiment: Cytotoxicity against human Bel7402 cells after 4 days by MTT assay. The class given is functional, cell-based. Particulars: Bel-7402, 96 h.
For a further experiment, the system named is HCT-8. Nature of the experiment: Cytotoxicity against human HCT8 cells after 4 days by MTT assay. It is filed as functional, cell-based. Conditions: HCT-8, 96 h.

As to `CC(/C=C/[C@@]1(O)C(C)(C)C[C@H](O)C[C@@]1(C)O)=C\C(=O)O[C@@H]1C[C@](C)(O)[C@H]2[C@H](O[C@@H]3O[C@H](CO)[C@@H](O)[C@H](O)[C@H]3O)OC=C[C@H]21` [REHMAGLUTOSIDE G], the IC50 with A2780, in the experiment with A549, with BGC-823, in the experiment on Bel-7402 and in the experiment with HCT-8 was > 10 µM each time. Moreover, the inhibition – broadly, the relative decrease from the control value, in per cent – at 10 µM in experiment [1] stood at 38.7%. Further, in the experiment on L02, the viability at 10 µM amounted to 73.2%.

With `CC(/C=C/[C@@]1(O)C(C)(C)CC[C@@H](O)[C@@]1(C)O)=C\C(=O)O[C@@H]1C[C@](C)(O)[C@H]2[C@H](O[C@@H]3O[C@H](CO)[C@@H](O)[C@H](O)[C@H]3O)OC=C[C@H]21` [REHMAGLUTOSIDE H], the concentration for half-maximal inhibition (IC50) in the experiment with A2780, in the experiment on A549, in the experiment with BGC-823, in the experiment on Bel-7402 and in the experiment with HCT-8 was > 10 µM in each case.

For the compound `C[C@]1(O)C[C@@H](OC(=O)/C=C/c2ccccc2)[C@@H]2C=CO[C@@H](O[C@@H]3O[C@H](CO)[C@@H](O)[C@H](O)[C@H]3O)[C@@H]21` [REHMAGLUTOSIDE A], the half-maximal inhibitory concentration (IC50) with A2780, with A549, in the experiment with BGC-823, in the experiment on Bel-7402 and in the experiment on HCT-8 was > 10 µM throughout.

`CC(/C=C/[C@@]1(O)C(C)(C)CCC[C@@]1(C)O[C@@H]1O[C@H](CO)[C@@H](O)[C@H](O)[C@H]1O)=C\C(=O)O[C@@H]1C[C@](C)(O)[C@H]2[C@H](O[C@@H]3O[C@H](CO)[C@@H](O)[C@H](O)[C@H]3O)OC=C[C@H]21` [REHMAGLUTOSIDE I]: the half-inhibitory concentration (IC50) in the experiment on A2780, in the experiment on A549, in the experiment on BGC-823, in the experiment on Bel-7402 and in the experiment on HCT-8 was > 10 µM each time. In addition, the inhibition at 10 µM in experiment [1] came to 28.2%. Also, in the experiment with L02, the viability at 10 µM stood at 68.6%.

`COc1cc([C@@H]2Oc3c(O)cc(/C=C/C(=O)O[C@@H]4C[C@](C)(O)[C@H]5[C@H](O[C@@H]6O[C@H](CO)[C@@H](O)[C@H](O)[C@H]6O)OC=C[C@H]54)cc3[C@H]2CO)ccc1O` [REHMAGLUTOSIDE E]: the IC50 with A2780, in the experiment on A549, in the experiment on BGC-823, in the experiment on Bel-7402 and with HCT-8 was > 10 µM throughout.

Take `C[C@]1(O)C[C@@H](OC(=O)CCc2cc(O)ccn2)[C@@H]2C=CO[C@@H](O[C@@H]3O[C@H](CO)[C@@H](O)[C@H](O)[C@H]3O)[C@@H]21` [REHMAGLUTOSIDE D]: the IC50 in the experiment on A2780, with A549, with BGC-823, with Bel-7402 and in the experiment with HCT-8 was > 10 µM in each case.

Turning to `CC(/C=C/[C@@]1(O)C(C)(C)CCC[C@@]1(C)O)=C\C(=O)O[C@@H]1C[C@](C)(O)[C@H]2[C@H](O[C@@H]3O[C@H](CO)[C@@H](O)[C@H](O)[C@H]3O)OC=C[C@H]21` [REHMAGLUTOSIDE F], the IC50 with A2780, with A549, with BGC-823, with Bel-7402 and with HCT-8 was > 10 µM each time.

Turning to `COc1cc(C(=O)O[C@@H]2C[C@](C)(O)[C@H]3[C@H](O[C@@H]4O[C@H](CO)[C@@H](O)[C@H](O)[C@H]4O)OC=C[C@H]32)cc(OC)c1O[C@@H]1O[C@@H](C)[C@H](O)[C@@H](O)[C@H]1O` [REHMAGLUTOSIDE C], the concentration for half-maximal inhibition (IC50) with A2780, in the experiment on A549, in the experiment on BGC-823, in the experiment on Bel-7402 and in the experiment with HCT-8 was > 10 µM each time. Besides, the inhibition at 10 µM in experiment [1] was 33.6%. Moreover, the viability at 10 µM with L02 was 71%.

As to `COC(=O)c1cc(OC)c2c(c1-c1c(CO)cc(OC)c3c1OCO3)OCO2` [BICYCLOL], the inhibition at 10 µM in experiment [1] was 16.7%. In addition, the viability at 10 µM with L02 was 63.6%.

In the case of `C[C@]1(O)C[C@@H](O)[C@@H]2C=CO[C@@H](O[C@@H]3O[C@H](CO[C@@H]4C[C@H]5[C@@H]([C@@H](O[C@@H]6O[C@H](CO)[C@@H](O)[C@H](O)[C@H]6O)O4)[C@](C)(O)C[C@@H]5O)[C@@H](O)[C@H](O)[C@H]3O)[C@@H]21` [REHMAGLUTOSIDE K], the IC50 with A2780, in the experiment on A549, with BGC-823, in the experiment on Bel-7402 and in the experiment with HCT-8 was > 10 µM in each case. In addition, the inhibition at 10 µM in experiment [1] was found to be 35.5%. The viability at 10 µM in the experiment with L02 is 71.8%.

As for `COc1cc(C(=O)O[C@@H]2C[C@](C)(O)[C@H]3[C@H](O[C@@H]4O[C@H](CO)[C@@H](O)[C@H](O)[C@H]4O)OC=C[C@H]32)ccc1O[C@@H]1O[C@H](CO)[C@@H](O)[C@H](O)[C@H]1O` [REHMAGLUTOSIDE B], the IC50 with A2780, in the experiment on A549, in the experiment with BGC-823, in the experiment with Bel-7402 and with HCT-8 was > 10 µM in each case.

As to `C[C@]1(O)C[C@@H](O)[C@@H]2C=CO[C@@H](O[C@@H]3O[C@H](CO[C@H]4C[C@H]5[C@@H]([C@@H](O[C@@H]6O[C@H](CO)[C@@H](O)[C@H](O)[C@H]6O)O4)[C@](C)(O)C[C@@H]5O)[C@@H](O)[C@H](O)[C@H]3O)[C@@H]21` [REHMAGLUTOSIDE J], the IC50 in the experiment on A2780, in the experiment on A549, with BGC-823, in the experiment with Bel-7402 and in the experiment on HCT-8 was > 10 µM throughout. Besides, in experiment [1], the inhibition at 10 µM was 25.2%. In addition, the viability at 10 µM in the experiment with L02 was 67.3%.
